# Legend:
# [1] = tested on: Acinetobacter baumannii; assay: Synergistic bactericidal activity against Acinetobacter baumannii ATCC 19606 at 35:1 compound to doxycycline ratio after 48 hrs by resazurin dye based microdilution broth checkerboard method; type: functional; settings: ATCC 19606 = CIP 70.34 = JCM 6841, 48 h, read-out: MBC99.9
# In short: (§1)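 Checkerboard broth microdilution of drug pairs in tryptic soy broth on mid-log cultures (OD 0.5), 48 h at 37 °C. Growth read by resazurin (pink growth, blue no growth). MBC is blue retained over 4 h, CFU plating where needed. ΣFIC = C_A/MIC_A + C_B/MIC_B, taken at the growth/no-growth interface wells; ΣFIC <0.5 counts as synergy.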
# [2] = tested on: Pseudomonas aeruginosa; assay: Synergistic bactericidal activity against Pseudomonas aeruginosa ATCC 27853 at 60:1 compound to doxycycline ratio after 48 hrs by resazurin dye based microdilution broth checkerboard method; type: functional; settings: ATCC 27853, 48 h, read-out: MBC99.9; in short: as §1
# [3] = tested on: Acinetobacter baumannii; assay: Antibacterial activity against Acinetobacter baumannii ATCC 19606 infected in C57BL/6 mouse assessed as survival rate at 20 mg/kg, ip administered as single dose measured for 5 days (reference value: <20%); type: functional; settings: ATCC 19606 = CIP 70.34 = JCM 6841, ip, 120 h
# In short: (§2)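 C57BL/6 mice (n = 5 per group; 4 untreated controls) infected intraperitoneally with A. baumannii ATCC19606 grown at 37 °C and collected by centrifugation, at a dose giving 75% death. Single intraperitoneal dose (2 to 60 mg/kg) given 1 h after infection. Mice monitored for 5 days, with death as the end point; survival rate recorded.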
# [4] = tested on: Mycobacterium tuberculosis; assay: Synergistic bactericidal activity against Mycobacterium tuberculosis H37Rv at 2:1 compound to doxycycline ratio after 48 hrs by resazurin dye based microdilution broth checkerboard method; type: functional; settings: read-out: MBC99.9
# [5] = Protein binding in rat plasma at 500 to 5000 ng/ml after 4 hrs by LC/MS analysis; type: ADME, cell-free
# In short: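 Equilibrium dialysis (MWCO 6000–8000) of Sprague-Dawley rat plasma (lithium heparin) spiked at 500 and 5000 ng/mL, in duplicate, against isotonic phosphate buffer pH 7.4. 4 h at 37 °C, about 100 rpm. Methanol with internal standard, LC-MS. Free fraction = buffer/plasma concentration; reported as % bound. Verapamil as reference.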
# [6] = tested on: Acinetobacter baumannii; assay: Synergistic antibacterial activity against multidrug-resistant Acinetobacter baumannii ATCC […] at 60:1 compound to doxycycline ratio after 48 hrs by resazurin dye based microdilution broth checkerboard method; type: functional; settings: ATCC BAA 18002, 48 h
# In short: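 Microdilution broth checkerboard of the compound combined with doxycycline, using the resazurin broth method (48 h, 37 °C, blue = no growth). ΣFIC = C_A/MIC_A + C_B/MIC_B, taken at the growth–no growth interface wells; ΣFIC below 0.5 is scored as synergy. MBC for the fixed-ratio combinations read as the 4 h resazurin endpoint.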
# [7] = Half life in Sprague-Dawley rat liver microsomes at 500 ng/ml by LC/MS analysis; type: ADME, microsome
# In short: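 Pooled Sprague-Dawley rat liver microsomes at 1 mg/mL protein in 100 mM phosphate, pH 7.4. Compound at 500 ng/mL final; verapamil as positive control. Pre-equilibrated 5 min at 37 °C, then 1 mM NADPH added. Triplicate samples at 0, 5, 10, 20, 30, 45 and 60 min, quenched in 4 volumes of cold methanol, analysed by LC-MS.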
# [8] = tested on: Pseudomonas aeruginosa; assay: Growth inhibition of Pseudomonas aeruginosa ATCC 27853 at 2:1 compound to doxycycline ratio after 48 hrs by resazurin dye based microdilution method; type: functional; settings: ATCC 27853, 48 h; in short: as §1
# [9] = tested on: Acinetobacter baumannii; assay: Synergistic antibacterial activity against Acinetobacter baumannii ATCC 19606 infected in C57BL/6 mouse assessed as survival rate at compound to doxycycline ratio of 35:1 at 4 mg/kg, ip administered as single dose measured for 5 days (reference value: <20%); type: functional; settings: ATCC 19606 = CIP 70.34 = JCM 6841, ip, 120 h; in short: as §2
# [10] = Safety index, ratio of compound IC50 to valnemulin IC50 for African green monkey Vero cells; type: ADME, cell-based; settings: chlorocebus sabaeus, read-out: Ratio IC50
# [11] = tested on: Pseudomonas aeruginosa; assay: Synergistic bactericidal activity against Pseudomonas aeruginosa ATCC 27853 at 35:1 compound to doxycycline ratio after 48 hrs by resazurin dye based microdilution broth checkerboard method; type: functional; settings: ATCC 27853, 48 h, read-out: MBC99.9; in short: as §1
# [12] = tested on: Acinetobacter baumannii; assay: Potentiation of doxycycline-induced antimicrobial activity against Acinetobacter baumannii ATCC 19606 at 0.20 ug/ml in presence of 0.05 ug/ml doxycycline by microdilution broth checkerboard method; type: functional, ATCC 19606 = CIP 70.34 = JCM 6841
# In short: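 A. baumannii ATCC 19606 in a broth microdilution checkerboard with doxycycline, 96 concentration combinations. ΣFIC = C_A/MIC_A + C_B/MIC_B, taken for wells at the growth/no-growth interface; ΣFIC <0.5 counts as synergy.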
# [13] = tested on: Acinetobacter baumannii; assay: Synergistic antibacterial activity against Acinetobacter baumannii ATCC 19606 at 60:1 compound to doxycycline ratio after 48 hrs by resazurin dye based microdilution broth checkerboard method; type: functional; settings: ATCC 19606 = CIP 70.34 = JCM 6841, 48 h; in short: as §1
smiles,measurement,setting,value
C=C[C@]1(C)C[C@@H](OC(=O)CSC(C)(C)CNC(=O)[C@H](N)C(C)C)[C@]2(C)[C@H](C)CC[C@]3(CC[C@@H](O)[C@H]32)[C@@H](C)[C@@H]1O,MBC,[1],2 µg/mL
same,MBC,[2],25 µg/mL
same,survival at 20 mg/kg,[3],100%
same,MBC,[4],6.25 µg/mL
same,PPB,[5],76.9%
same,MIC,[6],1.56 µg/mL
same,t1/2,[7],> 1 h
same,MIC,[8],6.25 µg/mL
same,survival at 4 mg/kg,[9],100%
same,selectivity ratio,[10],2.85
same,MBC,[11],25 µg/mL
same,fractional inhibitory concentration index (FICI),[12],0.28
same,MIC,[13],0.5 µg/mL

# Reference: ChEMBL document CHEMBL4177542, “A New Combination of a Pleuromutilin Derivative and Doxycycline for Treatment of Multidrug-Resistant Acinetobacter baumannii” (J Med Chem, 2017)
